From ChEMBL document CHEMBL1156074, “Diazo transfer-click reaction route to new, lipophilic teicoplanin and ristocetin aglycon derivatives with high antibacterial and anti-influenza virus activity: an aggregation and receptor binding study” (J Med Chem, 2009)
Values after ≈ are worked out from the molar mass of the structure shown. Active and inactive are the calls of the source.

Key:
Enterococcus faecalis [1] = assay: Antibacterial activity against vancomycin and teicoplanin-resistant Enterococcus faecalis 15376 harboring vanA gene after 18 hrs by broth microdilution method; format: functional; settings: Enterococcus faecalis, 15376, 18 h
Enterococcus faecalis [2] = assay: Bactericidal activity against vancomycin and teicoplanin-resistant Enterococcus faecalis 15376 harboring vanA gene after overnight incubation; format: functional
Influenza A virus [3] = assay: Antiviral activity against Influenza A virus (A/Puerto Rico/8/34(H1N1)) assessed as inhibition of virus-induced cytopathic effect at highest concentration by cell-based assay; format: functional, organism-based; settings: A/Puerto Rico/8/1934(H1N1)
Method in brief: (§1)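 Virus-induced cytopathic effect is scored visually in infected cell cultures. EC50 is defined as the compound concentration producing 50% inhibition of the CPE. A compound is recorded as not active when there is no inhibition at the highest concentration tested or at a subtoxic concentration.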

Influenza A virus [4] = assay: Antiviral activity against Influenza A virus (A/Puerto Rico/8/34(H1N1)) assessed as cell viability at subtoxic concentration by cell-based MTS assay; format: functional, organism-based; settings: A/Puerto Rico/8/1934(H1N1)
H3N2 subtype [5] = assay: Antiviral activity against Influenza A virus (A/Hong Kong/7/87(H3N2)) assessed as inhibition of virus-induced cytopathic effect at highest concentration by cell-based assay; format: functional, organism-based; settings: A/Hong Kong/7/1987(H3N2); method in brief: as §1
H3N2 subtype [6] = assay: Antiviral activity against Influenza A virus (A/Hong Kong/7/87(H3N2)) assessed as cell viability at subtoxic concentration by cell-based MTS assay; format: functional, organism-based; settings: A/Hong Kong/7/1987(H3N2)
Influenza B virus [7] = assay: Antiviral activity against Influenza B virus (B/Hong Kong/5/72) assessed as inhibition of virus-induced cytopathic effect at highest concentration by cell-based assay; format: functional; settings: B/Hong Kong/05/1972; method in brief: as §1
Influenza B virus [8] = assay: Antiviral activity against Influenza B virus (B/Hong Kong/5/72) assessed as cell viability at subtoxic concentration by cell-based MTS assay; format: functional; settings: B/Hong Kong/05/1972
Bacillus subtilis [9] = assay: Antibacterial activity against Bacillus subtilis ATCC 6633 after 18 hrs by broth microdilution method; format: functional; settings: ATCC 6633, 18 h
Bacillus subtilis [10] = assay: Bactericidal activity against Bacillus subtilis ATCC 6633 after overnight incubation; format: functional
Staphylococcus aureus [11] = assay: Antibacterial activity against methicillin-sensitive Staphylococcus aureus ATCC 33591 after 18 hrs by broth microdilution method; format: functional; settings: ATCC 33591, 18 h
Staphylococcus aureus [12] = assay: Bactericidal activity against methicillin-sensitive Staphylococcus aureus ATCC 33591 after overnight incubation; format: functional
Staphylococcus aureus [13] = assay: Antibacterial activity against methicillin-sensitive Staphylococcus aureus ATCC 29213 after 18 hrs by broth microdilution method; format: functional; settings: ATCC 29213, 18 h
Staphylococcus aureus [14] = assay: Bactericidal activity against methicillin-sensitive Staphylococcus aureus ATCC 29213 after overnight incubation; format: functional
[15] = system: Staphylococcus epidermidis; assay: Antibacterial activity against biofilm of Staphylococcus epidermidis ATCC 35984 after 18 hrs by broth microdilution method; format: functional; settings: RP62A
[16] = system: Staphylococcus epidermidis; assay: Bactericidal activity against biofilm of Staphylococcus epidermidis ATCC 35984 after overnight incubation; format: functional; settings: RP62A
[17] = system: Staphylococcus epidermidis; assay: Antibacterial activity against Staphylococcus epidermidis after 18 hrs by broth microdilution method; format: functional
[18] = system: Staphylococcus epidermidis; assay: Bactericidal activity against Staphylococcus epidermidis after overnight incubation; format: functional
Enterococcus faecalis [19] = assay: Antibacterial activity against vancomycin and teicoplanin-sensitive Enterococcus faecalis ATCC 29212 after 18 hrs by broth microdilution method; format: functional; settings: ATCC 29212, 18 h
Enterococcus faecalis [20] = assay: Bactericidal activity against vancomycin and teicoplanin-sensitive Enterococcus faecalis ATCC 29212 after overnight incubation; format: functional
Enterococcus faecalis [21] = assay: Antibacterial activity against vancomycin-resistant and teicoplanin-sensitive Enterococcus faecalis ATCC 51299 harboring vanB gene after 18 hrs by broth microdilution method; format: functional; settings: ATCC 51299, 18 h
Enterococcus faecalis [22] = assay: Bactericidal activity against vancomycin-resistant and teicoplanin-sensitive Enterococcus faecalis ATCC 51299 harboring vanB gene after overnight incubation; format: functional

Compound | MIC (Enterococcus faecalis [1]) | inhibition (Influenza A virus [3]) | inhibition (Influenza A virus [4]) | inhibition (H3N2 subtype [5]) | inhibition (H3N2 subtype [6]) | inhibition (Influenza B virus [7]) | MIC (Bacillus subtilis [9]) | MBC (Bacillus subtilis [10]) | MIC (Staphylococcus aureus [11]) | MBC (Staphylococcus aureus [12]) | MIC (Staphylococcus aureus [13]) | MBC (Staphylococcus aureus [14]) | MIC [15] | MBC [16] | MIC [17] | MBC [18] | MIC (Enterococcus faecalis [19]) | MBC (Enterococcus faecalis [20]) | MIC (Enterococcus faecalis [21]) | MBC (Enterococcus faecalis [22]) | other results
CCCCCCCCCCOCc1cn([C@H]2C(=O)N[C@@H]3Cc4ccc(c(Cl)c4)Oc4cc5cc(c4O)Oc4ccc(cc4Cl)[C@@H](O[C@@H]4O[C@H](CO)[C@@H](O)[C@H](O)[C@H]4NC(C)=O)[C@@H]4NC(=O)[C@H](NC(=O)[C@@H]5NC(=O)[C@@H](NC3=O)c3cc(O)cc(c3)Oc3cc2ccc3O)c2ccc(O)c(c2)-c2c(O)cc(O)cc2[C@H](C(=O)O)NC4=O)nn1 | 0.5 µg/mL (≈ 0.308 µM) | inactive | inactive | inactive | inactive | inactive | 2 µg/mL (≈ 1.23 µM) | 0.25 µg/mL (≈ 0.154 µM) | 0.5 µg/mL (≈ 0.308 µM) | 0.25 µg/mL (≈ 0.154 µM) | 0.5 µg/mL (≈ 0.308 µM) | 0.25 µg/mL (≈ 0.154 µM) | 0.5 µg/mL (≈ 0.308 µM) | 0.25 µg/mL (≈ 0.154 µM) | 0.5 µg/mL (≈ 0.308 µM) | 0.5 µg/mL (≈ 0.308 µM) | 0.5 µg/mL (≈ 0.308 µM) | 0.25 µg/mL (≈ 0.154 µM) | 0.5 µg/mL (≈ 0.308 µM) | 0.25 µg/mL (≈ 0.154 µM) | MBC (Enterococcus faecalis [2]): 0.25 µg/mL (≈ 0.154 µM); inhibition (Influenza B virus [8]): inactive
CCCCCCCCCCOCc1cn([C@H]2C(=O)N[C@@H]3Cc4ccc(c(Cl)c4)Oc4cc5cc(c4O)Oc4ccc(cc4Cl)[C@@H](O)[C@@H]4NC(=O)[C@H](NC(=O)[C@@H]5NC(=O)[C@@H](NC3=O)c3cc(O)cc(c3)Oc3cc2ccc3O)c2ccc(O)c(c2)-c2c(O)cc(O)cc2[C@H](C(=O)OC)NC4=O)nn1 | 128 µg/mL (≈ 89.2 µM) | inactive | inactive | inactive | inactive | inactive | 0.5 µg/mL (≈ 0.348 µM) | 0.5 µg/mL (≈ 0.348 µM) | 64 µg/mL (≈ 44.6 µM) | 256 µg/mL (≈ 178 µM) | 128 µg/mL (≈ 89.2 µM) | 256 µg/mL (≈ 178 µM) | 256 µg/mL (≈ 178 µM) | 256 µg/mL (≈ 178 µM) | 16 µg/mL (≈ 11.1 µM) | 64 µg/mL (≈ 44.6 µM) | 32 µg/mL (≈ 22.3 µM) | 128 µg/mL (≈ 89.2 µM) | 64 µg/mL (≈ 44.6 µM) | 256 µg/mL (≈ 178 µM) | MBC (Enterococcus faecalis [2]): 256 µg/mL (≈ 178 µM); inhibition (Influenza B virus [8]): inactive
COC(=O)[C@@H]1NC(=O)[C@H]2NC(=O)[C@H](NC(=O)[C@@H]3NC(=O)[C@H]4NC(=O)[C@H](NC(=O)[C@H](n5cc(COc6ccc(-c7ccccc7)cc6)nn5)c5ccc(O)c(c5)Oc5cc4cc(O)c5C)[C@H](O)c4ccc(cc4)Oc4cc3cc(c4O)Oc3ccc(cc3)[C@H]2O)c2ccc(O)c(c2)-c2c(O)cc(O)cc21 | > 256 µg/mL | inactive | inactive | inactive | inactive | inactive | > 256 µg/mL | – | > 256 µg/mL | – | > 256 µg/mL | – | > 256 µg/mL | – | > 256 µg/mL | – | > 256 µg/mL | – | > 256 µg/mL | – | inhibition (Influenza B virus [8]): inactive
CC(=O)N[C@H]1[C@H](O[C@@H]2c3ccc(c(Cl)c3)Oc3cc4cc(c3O)Oc3ccc(cc3Cl)C[C@H]3NC(=O)[C@H](n5cc(COc6ccc(-c7ccccc7)cc6)nn5)c5ccc(O)c(c5)Oc5cc(O)cc(c5)[C@H](NC3=O)C(=O)N[C@H]4C(=O)N[C@H]3C(=O)N[C@@H]2C(=O)N[C@@H](C(=O)O)c2cc(O)cc(O)c2-c2cc3ccc2O)O[C@H](CO)[C@@H](O)[C@@H]1O | 0.5 µg/mL (≈ 0.306 µM) | – | – | – | – | – | 0.5 µg/mL (≈ 0.306 µM) | 0.25 µg/mL (≈ 0.153 µM) | 0.5 µg/mL (≈ 0.306 µM) | 0.25 µg/mL (≈ 0.153 µM) | 0.5 µg/mL (≈ 0.306 µM) | 0.25 µg/mL (≈ 0.153 µM) | 0.5 µg/mL (≈ 0.306 µM) | – | 0.5 µg/mL (≈ 0.306 µM) | – | 0.5 µg/mL (≈ 0.306 µM) | 0.25 µg/mL (≈ 0.153 µM) | 0.5 µg/mL (≈ 0.306 µM) | 0.25 µg/mL (≈ 0.153 µM) | MBC (Enterococcus faecalis [2]): 0.25 µg/mL (≈ 0.153 µM)
COC(=O)[C@H]1NC(=O)[C@H]2NC(=O)[C@H](NC(=O)[C@@H]3NC(=O)[C@H]4NC(=O)[C@H](NC(=O)[C@H](N=[N+]=[N-])c5ccc(O)c(c5)Oc5cc4cc(O)c5C)[C@H](O)c4ccc(cc4)Oc4cc3cc(c4O)Oc3ccc(cc3)[C@H]2O)c2ccc(O)c(c2)-c2c(O)cc(O)cc21 | > 256 µg/mL | – | – | – | – | – | 4 µg/mL (≈ 3.33 µM) | 1 µg/mL (≈ 0.833 µM) | 2 µg/mL (≈ 1.67 µM) | 1 µg/mL (≈ 0.833 µM) | 2 µg/mL (≈ 1.67 µM) | 2 µg/mL (≈ 1.67 µM) | 16 µg/mL (≈ 13.3 µM) | 8 µg/mL (≈ 6.67 µM) | 16 µg/mL (≈ 13.3 µM) | 16 µg/mL (≈ 13.3 µM) | 16 µg/mL (≈ 13.3 µM) | 8 µg/mL (≈ 6.67 µM) | 128 µg/mL (≈ 107 µM) | 64 µg/mL (≈ 53.3 µM) | –
CN[C@H](CC(C)C)C(=O)N[C@H]1C(=O)N[C@@H](CC(N)=O)C(=O)N[C@H]2C(=O)N[C@H]3C(=O)N[C@H](C(=O)N[C@H](C(=O)O)c4cc(O)cc(O)c4-c4cc3ccc4O)[C@H](O)c3ccc(c(Cl)c3)Oc3cc2cc(c3O[C@@H]2O[C@H](CO)[C@@H](O)[C@H](O)[C@H]2O[C@H]2C[C@](C)(N)[C@H](O)[C@H](C)O2)Oc2ccc(cc2Cl)[C@H]1O [VANCOMYCIN] | > 256 µg/mL | – | – | – | – | – | 1 µg/mL (≈ 0.69 µM) | 4 µg/mL (≈ 2.76 µM) | – | 4 µg/mL (≈ 2.76 µM) | – | 4 µg/mL (≈ 2.76 µM) | – | 4 µg/mL (≈ 2.76 µM) | – | 4 µg/mL (≈ 2.76 µM) | – | 16 µg/mL (≈ 11 µM) | 16 µg/mL (≈ 11 µM) | 16 µg/mL (≈ 11 µM) | –
CC(=O)N[C@H]1[C@H](O[C@@H]2c3ccc(c(Cl)c3)Oc3cc4cc(c3O)Oc3ccc(cc3Cl)C[C@H]3NC(=O)[C@H](N=[N+]=[N-])c5ccc(O)c(c5)Oc5cc(O)cc(c5)[C@H](NC3=O)C(=O)N[C@H]4C(=O)N[C@H]3C(=O)N[C@@H]2C(=O)N[C@@H](C(=O)O)c2cc(O)cc(O)c2-c2cc3ccc2O)O[C@H](CO)[C@@H](O)[C@@H]1O | > 256 µg/mL | inactive | inactive | inactive | inactive | inactive | 64 µg/mL (≈ 44.8 µM) | 32 µg/mL (≈ 22.4 µM) | 4 µg/mL (≈ 2.8 µM) | 2 µg/mL (≈ 1.4 µM) | 8 µg/mL (≈ 5.6 µM) | 8 µg/mL (≈ 5.6 µM) | 16 µg/mL (≈ 11.2 µM) | 16 µg/mL (≈ 11.2 µM) | 4 µg/mL (≈ 2.8 µM) | 4 µg/mL (≈ 2.8 µM) | 32 µg/mL (≈ 22.4 µM) | 32 µg/mL (≈ 22.4 µM) | 64 µg/mL (≈ 44.8 µM) | 32 µg/mL (≈ 22.4 µM) | inhibition (Influenza B virus [8]): inactive
